Assays:
[1] = molecular target: double δ-OR mutant Leu300^7.35Trp - Trp284^6.58Lys (human) (UniProt P41143)
human δ-OR = assay: δ-OR β-arrestin recruitment Tango assay; format: cell-based; conditions: normalized to DADLE, N = 3 in quadruplicate, Supplementary Fig. 5
Summary of the method: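 Modified Tango β-arrestin recruitment format at human δ-OR. Values are mean ± SEM from three independent experiments, each run in quadruplicate.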

μ-OR = conditions: cited from earlier work
δ-OR = conditions: cited from earlier work
[2] = co-administration with morphine; cited from earlier work

In the case of “DIPP-NH2, H-Dmt(1)-Tic(2)-Phe(3)-Phe(4)-NH2 (peptide)”, the fold decrease in affinity against the unmutated receptor [1] is reported as > 100 fold.

For “H-Dmt(1)-Tic(2)-Phe(3)-Phe(4)-NH2 [DIPP-NH2]”, the “Agonist activity at δ-OR, β-arrestin pathway” value (human δ-OR) is listed as “weak partial agonist activity”, the “Functional activity in guinea pig ileum assay” value (μ-OR) is listed as “μ-OR agonist” and the “Functional activity in mouse vas deferens assay” value (δ-OR) is listed as “δ-OR antagonist”.

For `Oc1ccc2c3c1O[C@H]1c4[nH]c5ccccc5c4C[C@@]4(O)[C@@H](C2)N(CC2CC2)CC[C@]314` [naltrindole], the “Effect on development of morphine-induced tolerance and dependence” value [2] is listed as “prevent the development of morphine-induced tolerance and dependence”.

Source: paper PMC4351130 (Nature structural & molecular biology, 2015)
